Laboratory results published in ChEMBL document CHEMBL5303300, “EUbOPEN Chemogenomics Library - Multiplex” (2023).
Values joined by “and” are separate entries in the source; they are usually repeats but may differ in a detail not shown here. Equal values may be shown once.

Assays:
Fibroblast = experiment: Multiplex assay against human fibroblast; assay type: toxicity, cell-based; conditions: number of replicates 2
Method in brief: (§1)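 Imaging took place on a CQ1 microscope at 37°C and 5% CO2 once compound had been added to live cells stained at seeding with Hoechst33342, BioTracker Green Microtubule Cytoskeleton Dye, MitoTracker Red and Annexin V Alexa Fluor 680. CellPathfinder machine-learning gating classed cells as Hoechst high-intensity objects or normal cells, classed normal cells as having healthy, pyknosed or fragmented nuclei, and classed pyknosed cells as mitotic or apoptotic. Tubulin, mitochondrial-mass and membrane-permeability phenotypes are per cents of the healthy-nucleus cells.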

HEK-293T = experiment: Multiplex assay against HEK293T; assay type: toxicity, cell-based; conditions: human, number of replicates 2; method in brief: as §1
[1] = 24 h, 10 µM, compound concentration 10 uM
[2] = 48 h, 1 µM, compound concentration 1 uM
[3] = 48 h, 10 µM, compound concentration 10 uM
[4] = 12 h, 1 µM, compound concentration 1 uM
[5] = 12 h, 10 µM, compound concentration 10 uM
[6] = 24 h, 1 µM, compound concentration 1 uM

COc1cccc(Cn2cc(C(=O)Nc3ccc(C)c(S(=O)(=O)N4CCOCC4)c3)c(-c3ccc(C)cc3)n2)c1
Population Mitochondria Different-Phenotype (%) (Fibroblast; [1]): 2% and 7% | Population Mitotic Cells (%) (Fibroblast; [1]): 33% and 32% | Population Normal (%) (Fibroblast; [1]): 100% and 98% | Population Pyknosed Nuclei (%) (Fibroblast; [1]): 19% and 32% | Population Tubulin-Different-Phenotype (%) (Fibroblast; [1]): 90% and 84% | Total Cell Count (Fibroblast; [1]): 199 and 219 | Population Apoptotic (%) (Fibroblast; [2]): 73% and 64% | Population Fragmented Nuclei (%) (Fibroblast; [2]): 13% and 11% | Population Healthy Nuclei (%) (Fibroblast; [2]): 65% and 67% | Population Hoechst High Intensity Objects (%) (Fibroblast; [2]): 0% | Population Membrane Permeable-Phenotype (%) (Fibroblast; [2]): 6% and 9% | Population Mitochondria Different-Phenotype (%) (Fibroblast; [2]): 1% and 2% | Population Mitotic Cells (%) (Fibroblast; [2]): 26% and 35% | Population Normal (%) (Fibroblast; [2]): 100% and 99% | Population Pyknosed Nuclei (%) (Fibroblast; [2]): 21% and 20% | Population Tubulin-Different-Phenotype (%) (Fibroblast; [2]): 34% | Total Cell Count (Fibroblast; [2]): 178 and 191 | Population Apoptotic (%) (Fibroblast; [3]): 75% | Population Fragmented Nuclei (%) (Fibroblast; [3]): 15% and 17% | Population Healthy Nuclei (%) (Fibroblast; [3]): 69% and 58% | Population Hoechst High Intensity Objects (%) (Fibroblast; [3]): 0% and 1% | Population Membrane Permeable-Phenotype (%) (Fibroblast; [3]): 25% and 23% | Population Mitochondria Different-Phenotype (%) (Fibroblast; [3]): 1% and 5% | Population Mitotic Cells (%) (Fibroblast; [3]): 25% | Population Normal (%) (Fibroblast; [3]): 100% and 98% | Population Pyknosed Nuclei (%) (Fibroblast; [3]): 15% and 23% | Population Tubulin-Different-Phenotype (%) (Fibroblast; [3]): 89% and 83% | Total Cell Count (Fibroblast; [3]): 210 and 238 | Population Apoptotic (%) (HEK-293T; [4]): 39% and 54% | Population Fragmented Nuclei (%) (HEK-293T; [4]): 2% | Population Healthy Nuclei (%) (HEK-293T; [4]): 81% and 84% | Population Hoechst High Intensity Objects (%) (HEK-293T; [4]): 5% and 4% | Population Membrane Permeable-Phenotype (%) (HEK-293T; [4]): 6% and 4% | Population Mitochondria Different-Phenotype (%) (HEK-293T; [4]): 25% and 22% | Population Mitotic Cells (%) (HEK-293T; [4]): 60% and 45% | Population Normal (%) (HEK-293T; [4]): 94% and 95% | Population Pyknosed Nuclei (%) (HEK-293T; [4]): 15% and 12% | Population Tubulin-Different-Phenotype (%) (HEK-293T; [4]): 76% | Total Cell Count (HEK-293T; [4]): 633 and 601 | Population Apoptotic (%) (HEK-293T; [5]): 35% and 56% | Population Fragmented Nuclei (%) (HEK-293T; [5]): 1% and 3% | Population Healthy Nuclei (%) (HEK-293T; [5]): 83% | Population Hoechst High Intensity Objects (%) (HEK-293T; [5]): 6% and 7% | Population Membrane Permeable-Phenotype (%) (HEK-293T; [5]): 21% and 19% | Population Mitochondria Different-Phenotype (%) (HEK-293T; [5]): 24% and 26% | Population Mitotic Cells (%) (HEK-293T; [5]): 64% and 43% | Population Normal (%) (HEK-293T; [5]): 93% and 92% | Population Pyknosed Nuclei (%) (HEK-293T; [5]): 14% and 13% | Population Tubulin-Different-Phenotype (%) (HEK-293T; [5]): 84% and 87% | Total Cell Count (HEK-293T; [5]): 611 and 568 | Population Apoptotic (%) (HEK-293T; [6]): 46% and 42% | Population Fragmented Nuclei (%) (HEK-293T; [6]): 5% and 4% | Population Healthy Nuclei (%) (HEK-293T; [6]): 84% and 87% | Population Hoechst High Intensity Objects (%) (HEK-293T; [6]): 9% and 6% | Population Membrane Permeable-Phenotype (%) (HEK-293T; [6]): 5% and 6% | Population Mitochondria Different-Phenotype (%) (HEK-293T; [6]): 13% and 12% | Population Mitotic Cells (%) (HEK-293T; [6]): 53% and 57% | Population Normal (%) (HEK-293T; [6]): 90% and 93% | Population Pyknosed Nuclei (%) (HEK-293T; [6]): 9% and 8% | Population Tubulin-Different-Phenotype (%) (HEK-293T; [6]): 59% | Total Cell Count (HEK-293T; [6]): 851 and 807 | Population Apoptotic (%) (HEK-293T; [1]): 34% and 50% | Population Fragmented Nuclei (%) (HEK-293T; [1]): 3% and 2% | Population Healthy Nuclei (%) (HEK-293T; [1]): 81% and 83% | Population Hoechst High Intensity Objects (%) (HEK-293T; [1]): 8% | Population Membrane Permeable-Phenotype (%) (HEK-293T; [1]): 19% and 22% | Population Mitochondria Different-Phenotype (%) (HEK-293T; [1]): 21% and 22% | Population Mitotic Cells (%) (HEK-293T; [1]): 65% and 50% | Population Normal (%) (HEK-293T; [1]): 91% | Population Pyknosed Nuclei (%) (HEK-293T; [1]): 15% and 13% | Population Tubulin-Different-Phenotype (%) (HEK-293T; [1]): 90% | Total Cell Count (HEK-293T; [1]): 684 and 610 | Population Apoptotic (%) (HEK-293T; [2]): 27% and 29% | Population Fragmented Nuclei (%) (HEK-293T; [2]): 8% | Population Healthy Nuclei (%) (HEK-293T; [2]): 87% and 85% | Population Hoechst High Intensity Objects (%) (HEK-293T; [2]): 9% | Population Membrane Permeable-Phenotype (%) (HEK-293T; [2]): 7% | Population Mitochondria Different-Phenotype (%) (HEK-293T; [2]): 3% and 4% | Population Mitotic Cells (%) (HEK-293T; [2]): 72% and 70% | Population Normal (%) (HEK-293T; [2]): 90% | Population Pyknosed Nuclei (%) (HEK-293T; [2]): 4% and 5% | Population Tubulin-Different-Phenotype (%) (HEK-293T; [2]): 39% and 45% | Total Cell Count (HEK-293T; [2]): 1564 and 1391 | Population Apoptotic (%) (HEK-293T; [3]): 23% and 62% | Population Fragmented Nuclei (%) (HEK-293T; [3]): 5% | Population Healthy Nuclei (%) (HEK-293T; [3]): 86% and 83% | Population Hoechst High Intensity Objects (%) (HEK-293T; [3]): 9% | Population Membrane Permeable-Phenotype (%) (HEK-293T; [3]): 26% and 27% | Population Mitochondria Different-Phenotype (%) (HEK-293T; [3]): 13% and 12% | Population Mitotic Cells (%) (HEK-293T; [3]): 76% and 37% | Population Normal (%) (HEK-293T; [3]): 90% | Population Pyknosed Nuclei (%) (HEK-293T; [3]): 7% and 10% | Population Tubulin-Different-Phenotype (%) (HEK-293T; [3]): 87% and 91% | Total Cell Count (HEK-293T; [3]): 752 and 689
